“And” between values parts separate entries of the source, which are not always exact repeats. Equal entries are not always repeated.
What was measured:
HEK-293T = assay: Multiplex assay against HEK293T; format: toxicity, cell-based; conditions: human, 10 µM, compound concentration 10 uM;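 as to Population Tubulin-Different-Phenotype (%): share of the cells with healthy nuclei that show this phenotype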
Procedure, shortened: (§1)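 Phenotypes for tubulin, mitochondrial mass and membrane permeability are expressed as per cents of healthy-nucleus cells. Cells were stained live at seeding with Hoechst33342, BioTracker Green Microtubule Cytoskeleton Dye, MitoTracker Red and Annexin V Alexa Fluor 680, then imaged after compound addition on a CQ1 microscope at 37°C and 5% CO2. Machine-learning gating in CellPathfinder separated Hoechst high-intensity objects from normal cells, divided normal cells by nuclear state (healthy, pyknosed, fragmented) and divided pyknosed cells into mitotic or apoptotic.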

U2OS = assay: Multiplex assay against U2OS; format: toxicity, cell-based; conditions: human, 10 µM, compound concentration 10 uM; procedure, shortened: as §1

## C1=N/C2=N/c3ccc(OCCN4CCCC4)c(c3)COC/C=C\COCc3cccc(c3)C(=C1)N2
HEK-293T; 24 h, replicate 2
  Population Hoechst High Intensity Objects (%): 19% and 13% and 7%
  Population Mitochondria Different-Phenotype (%): 69% and 78% and 54%
  Population Normal (%): 80% and 86% and 92%
  Population Pyknosed Nuclei (%): 79% and 55% and 35%
  Population Tubulin-Different-Phenotype (%): 100% and 87% and 94%
HEK-293T; 48 h, replicate 1
  Population Apoptotic (%): 87%
  Population Fragmented Nuclei (%): 37%
  Population Healthy Nuclei (%): 0%
  Population Hoechst High Intensity Objects (%): 26%
  Population Membrane Permeable-Phenotype (%): 0%
  Population Mitochondria Different-Phenotype (%): 0%
  Population Mitotic Cells (%): 12%
  Population Normal (%): 73%
  Population Pyknosed Nuclei (%): 62%
  Population Tubulin-Different-Phenotype (%): 0%
  Total Cell Count: 253
HEK-293T; 48 h, replicate 2
  Population Fragmented Nuclei (%): 17%
  Population Healthy Nuclei (%): 18%
  Population Hoechst High Intensity Objects (%): 15%
  Population Membrane Permeable-Phenotype (%): 3%
  Population Mitochondria Different-Phenotype (%): 81%
  Population Normal (%): 84%
  Population Pyknosed Nuclei (%): 64%
  Population Tubulin-Different-Phenotype (%): 96%
  Total Cell Count: 212
U2OS; 12 h, replicate 1
  Population Apoptotic (%): 87% and 88% and 55%
  Population Fragmented Nuclei (%): 35% and 19% and 20%
  Population Hoechst High Intensity Objects (%): 6% and 13%
  Population Normal (%): 93% and 86%
  Population Pyknosed Nuclei (%): 44% and 67% and 25%
  Population Tubulin-Different-Phenotype (%): 94% and 60%
  Total Cell Count: 194 and 177 and 149
U2OS; 12 h, replicate 2
  Population Apoptotic (%): 90% and 68%
  Population Fragmented Nuclei (%): 53% and 29%
  Population Hoechst High Intensity Objects (%): 16% and 10% and 7%
  Population Normal (%): 83% and 89% and 92%
  Population Pyknosed Nuclei (%): 27% and 53% and 22%
  Population Tubulin-Different-Phenotype (%): 55% and 100% and 43%
  Total Cell Count: 154 and 71 and 158
U2OS; 24 h, replicate 1
  Population Apoptotic (%): 98% and 82%
  Population Fragmented Nuclei (%): 23% and 31% and 11%
  Population Hoechst High Intensity Objects (%): 14% and 15%
  Population Mitochondria Different-Phenotype (%): 100% and 88% and 63%
  Population Normal (%): 85% and 84%
  Population Pyknosed Nuclei (%): 75% and 54% and 32%
  Population Tubulin-Different-Phenotype (%): 100% and 88% and 69%
  Total Cell Count: 179 and 191 and 200
U2OS; 24 h, replicate 2
  Population Apoptotic (%): 100% and 96% and 88%
  Population Membrane Permeable-Phenotype (%): 50% and 81% and 33%
  Population Mitochondria Different-Phenotype (%): 20% and 57%
  Population Mitotic Cells (%): 0% and 3% and 11%
  Population Normal (%): 83% and 67% and 90%
  Population Tubulin-Different-Phenotype (%): 40% and 61%
  Total Cell Count: 154 and 69 and 193
U2OS; 48 h, replicate 1
  Population Apoptotic (%): 100%
  Population Fragmented Nuclei (%): 28%
  Population Healthy Nuclei (%): 1%
  Population Hoechst High Intensity Objects (%): 16%
  Population Membrane Permeable-Phenotype (%): 100%
  Population Mitochondria Different-Phenotype (%): 100%
  Population Mitotic Cells (%): 0%
  Population Normal (%): 83%
  Population Pyknosed Nuclei (%): 70%
  Population Tubulin-Different-Phenotype (%): 100%
  Total Cell Count: 162
U2OS; 48 h, replicate 2
  Population Fragmented Nuclei (%): 19%
  Population Healthy Nuclei (%): 33%
  Population Hoechst High Intensity Objects (%): 37%
  Population Membrane Permeable-Phenotype (%): 92%
  Population Mitochondria Different-Phenotype (%): 92%
  Population Normal (%): 62%
  Population Pyknosed Nuclei (%): 47%
  Population Tubulin-Different-Phenotype (%): 92%
  Total Cell Count: 70

From ChEMBL document CHEMBL4689842, “EUbOPEN Chemogenomics Library wave 1” (2021)
